Positions count from the first letter of the chain named. Where two headings read alike, the source gives them in different places.
Assays:
[1] = system: α-subunit of the rat olfactory CNG channel (OLFα); settings: ref Molokanova et al. 2000; cited from earlier work
[2] = system: CHM17 (RETα with the OLFα cyclic nucleotide–binding domain); experiment: Genistein inhibition of closed chimeric channel CHM17; assay type: biochemical, bovine/rat; settings: closed channels
How it was run: (§1)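 Chimeric RETα/OLFα channels were expressed in Xenopus oocytes (50 nl of 50 ng/μl RNA, 2–7 d), and the vitelline membrane was removed. Inside-out patches were bathed in symmetrical 115 mM NaCl, 5 mM EGTA, 1 mM EDTA, 5 mM HEPES, pH 7.5, held at −75 mV. Test compound was preapplied 1 min to closed channels, then saturating 2 mM cGMP; residual current normalized to Imax.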

[3] = system: CHM16 (switched NH2-terminal domain through part of S1); experiment: Genistein inhibition of closed chimeric channel CHM16; assay type: biochemical, bovine/rat; settings: closed channels; behaved like parent channel
How it was run: as §1

[4] = system: CHM 19 (RETα with the OLFα pore); experiment: Genistein inhibition of closed chimeric channel CHM 19; assay type: biochemical, bovine/rat; settings: closed channels
How it was run: as §1

[5] = biological target: T1, CHM35 (RETα with Q417 substituted with a histidine) (Bos taurus, UniProt Q00194, Q417H); experiment: Genistein inhibition of closed chimeric channel CHM35; assay type: biochemical, bovine/rat; settings: closed channels
T1 sequence (Q00194 1-690 Q417H): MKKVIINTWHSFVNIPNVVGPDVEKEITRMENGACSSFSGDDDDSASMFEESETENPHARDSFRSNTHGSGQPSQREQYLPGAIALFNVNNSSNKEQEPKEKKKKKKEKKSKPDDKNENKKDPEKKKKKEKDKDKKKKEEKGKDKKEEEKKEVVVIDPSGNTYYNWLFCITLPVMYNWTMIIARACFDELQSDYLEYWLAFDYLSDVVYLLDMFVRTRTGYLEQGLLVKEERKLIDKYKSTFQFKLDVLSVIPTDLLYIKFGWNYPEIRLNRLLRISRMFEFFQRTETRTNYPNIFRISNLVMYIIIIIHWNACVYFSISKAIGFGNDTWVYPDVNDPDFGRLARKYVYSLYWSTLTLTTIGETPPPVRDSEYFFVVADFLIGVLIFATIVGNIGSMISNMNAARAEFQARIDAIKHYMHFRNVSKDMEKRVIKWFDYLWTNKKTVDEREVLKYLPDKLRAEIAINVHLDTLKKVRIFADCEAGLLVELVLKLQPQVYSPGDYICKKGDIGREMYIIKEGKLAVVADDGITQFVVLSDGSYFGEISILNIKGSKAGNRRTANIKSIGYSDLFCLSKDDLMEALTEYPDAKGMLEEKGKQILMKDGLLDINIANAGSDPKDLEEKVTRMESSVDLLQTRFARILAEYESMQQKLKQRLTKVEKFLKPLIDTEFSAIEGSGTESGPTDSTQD
How it was run: as §1

[6] = system: CHM 15 (switched NH2-terminal domain through part of S1); experiment: Genistein inhibition of closed chimeric channel CHM 15; assay type: biochemical, bovine/rat; settings: closed channels; behaved like parent channel
How it was run: as §1

[7] = biological target: T2, α-subunit of the bovine retinal rod CNG channel (RETα) (Bos taurus, UniProt Q00194); assay type: biochemical; settings: for opening allosteric constant (L): L = Po/(1 − Po)
T2 sequence (Q00194 1-690): T1 sequence (Q00194 1-690 Q417H) with H417Q

[8] = biological target: T2, α-subunit of the bovine retinal rod CNG channel (RETα); assay type: biochemical; settings: for Ki: Ki (apparent affinity)
How it was run: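 RETα was expressed in oocytes from 50 nl of 50 ng/μl RNA. Inside-out patches were held at −75 mV in symmetrical NaCl/EGTA/EDTA/HEPES, pH 7.5, with solution exchange within 50 ms. Current was normalized to Imax: residual current after 1 min preexposure then 2 mM cGMP, or steady-state current with compound added during 2 mM cGMP. Ki and Hill coefficient came from a modified Hill fit; τa from single-exponential fits; mean ± SEM.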

[9] = after genistein application, saturating cGMP

O=c1c(-c2ccc(O)cc2)coc2cc(O)cc(O)c12 [genistein]
genistein inhibition [1]: do not exhibit genistein inhibition
genistein inhibition [2]: complete inhibition
effect of domain switch on genistein inhibition [3]: had no effect
effect of domain exchange on genistein inhibition [4]: did not alter genistein inhibition
genistein inhibition [5]: did not reduce genistein inhibition
effect of domain switch on genistein inhibition [6]: had no effect
effect on single-channel current ([7]; 100 μM genistein, saturating cGMP): unaffected
decrease in the average Po ([7]; 100 μM genistein, saturating cGMP, six patches): 39 ± 6%
Po during periods of high activity (bursty pattern) [7, 9]: 0.4–0.9
duration of high-Po periods [7, 9]: 15 to 30 s
duration of silent periods (Po = 0) [7, 9]: 10 to 80 s
single-channel current (i) ([7]; after preexposure to 100 μM genistein, Fig. 6 A): 1.97 pA
single-channel current (i) ([7]; after preexposure to 100 μM genistein, Fig. 6 B): 1.96 pA
Po, intermediate gating mode ([7]; after preexposure to 100 μM genistein, all four patches with this mode): 0.39 ± 0.08
decrease of L compared with control ([7]; in the presence of genistein): 30–1,000 fold
single-channel current (i) ([7]; in the presence of genistein, 2 mM cGMP, −80 mV, Fig. 5 B): 1.97 pA
open probability (Po) ([7]; in the presence of genistein, 2 mM cGMP, −80 mV, Gaussian fit, Fig. 5 B): 0.529
free energy of channel opening (ΔGopening) ([7]; one genistein molecule): 0.24 kcal/mol
opening allosteric constant (L) ([7]; one genistein molecule bound): 0.61
opening allosteric constant (L) ([7]; two genistein molecules bound): 0.02
Ki ([8]; closed channels): 4.3 ± 0.9 µM
Ki ([8]; fully activated channels (saturating cGMP)): 84.1 ± 6.8 µM
Hill coefficient of genistein inhibition ([8]; closed channels): 1.97 ± 0.08
dissociation of genistein–PTK from closed channels (time) ([8]; closed channels): > 1 min
residual current, of maximal current ([8]; closed channels pretreated with Ni^2+ and genistein for 1 min): 32.1 ± 3.4%
residual current, of maximal current ([8]; closed channels pretreated with genistein alone): 1.3 ± 0.8%
association time constant (τa) ([8]; closed channels, 10 μM genistein): 9.1 ± 0.4 s
association time constant (τa) ([8]; closed channels, 25 μM genistein): 8.9 ± 0.6 s
association time constant (τa) ([8]; closed channels, 100 μM genistein): 8.6 ± 0.7 s
dissociation time constant ([8]; closed channels, first of two exponentials, 1-s cGMP puffs every 15 s): 66 s
dissociation time constant ([8]; closed channels, second of two exponentials, 1-s cGMP puffs every 15 s): 808 s
association time constant (τa) ([8]; closed channels, single exponential fit, Fig. 2 A, 100 μM genistein): 9.3 s
Hill coefficient of genistein inhibition ([8]; fully activated channels): 1.02 ± 0.03
association time constant (τa) ([8]; fully activated channels, 25 μM genistein): 12.1 ± 0.6 s
association time constant (τa) ([8]; fully activated channels, 100 μM genistein): 12.6 ± 0.7 s
association time constant (τa) ([8]; fully activated channels, 250 μM genistein): 12.6 ± 0.9 s
association time constant (τa) ([8]; fully activated channels, single exponential fit, Fig. 2 B): 13.1 s
dissociation time constant ([8]; fully activated channels, single exponential, after 1 min preexposure): 14.4 s
efficacy of genistein inhibition ([8]; fully activated channels, steady-state current in saturating cGMP): 65 ± 6%
change in cGMP sensitivity ([8]; genistein applied on fully activated channels): fourfold decrease
inhibition at 100 µM ([8]; read-out: inhibition of macroscopic current): 41%
fraction of steady-state current from channels devoid of genistein–PTK ([8]; saturating cGMP plus genistein, Fig. 3 B protocol): < 60%
